Legend:
HCC 2998 = experiment: Growth inhibition in HCC2998 cells; assay type: functional; conditions: Homo sapiens
[1] = Cytotoxicity against KB-3-1 cell line; assay type: cell-based; conditions: Homo sapiens
Method in brief: (§1)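 Log-phase cells were diluted to 20 000–30 000 cells/mL, seeded, and left to attach overnight. They were then exposed to compounds at 10^–5–10^–12 M for 72 h at 37 °C in 5% CO2. Viable cells were measured by MTT, with absorbance read at 595 nm. Each compound ran in triplicate in at least three independent assays. IC50 came from nonlinear regression, and average values were reported.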

RXF 393 = experiment: Growth inhibition in RXF393 cells; assay type: functional; conditions: Homo sapiens
HOP-62 = experiment: Growth inhibition in HOP62 cells; assay type: functional; conditions: Homo sapiens
TK-10 = experiment: Growth inhibition in TK10 cells; assay type: functional; conditions: Homo sapiens
Tubulin = experiment: Inhibition of tubulin polymerization; assay type: protein-complex assay, Homo sapiens
Method in brief: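 Kit-based assay run per the manufacturer's instructions. Tubulin (>99% pure, 3 mg/mL) in G-PEM buffer, in a prewarmed plate with compound at 0.03–30 μM. OD340 nm read every 60 s at 37 °C for 1 h.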

NCI/ADR-RES = experiment: Growth inhibition in NCI/ADR-RES cells; assay type: functional; conditions: Homo sapiens
NCI-H23 = experiment: Growth inhibition in NCI-H23 cells; assay type: functional; conditions: Homo sapiens
HeLa = experiment: Cytotoxicity against HeLa cell line; assay type: cell-based; conditions: Homo sapiens; method in brief: as §1
SF-539 = experiment: Growth inhibition in SF539 cells; assay type: functional; conditions: Homo sapiens
SNB-75 = experiment: Growth inhibition in SNB75 cells; assay type: functional; conditions: Homo sapiens
SK-MEL-5 = experiment: Growth inhibition in SK-MEL-5 cells; assay type: functional; conditions: Homo sapiens
SF-268 = experiment: Growth inhibition in SF268 cells; assay type: functional; conditions: Homo sapiens
BT-549 = experiment: Growth inhibition in BT549 cells; assay type: functional; conditions: Homo sapiens
DU-145 = experiment: Growth inhibition in DU145 cells; assay type: functional; conditions: Homo sapiens
EKVX = experiment: Growth inhibition in EKVX cells; assay type: functional; conditions: Homo sapiens
[2] = Growth inhibition in HCC116 cells; assay type: functional; conditions: Homo sapiens
IGROV-1 = experiment: Growth inhibition in IGROV1 cells; assay type: functional; conditions: Homo sapiens
MCF7 = experiment: Growth inhibition in MCF7 cells; assay type: functional; conditions: Homo sapiens
NCI-H226 = experiment: Growth inhibition in NCI-H226 cells; assay type: functional; conditions: Homo sapiens
HOP-92 = experiment: Growth inhibition in HOP92 cells; assay type: functional; conditions: Homo sapiens
SK-OV-3 = experiment: Growth inhibition in SKOV3 cells; assay type: functional; conditions: Homo sapiens
U-251 = experiment: Growth inhibition in U251cells; assay type: functional; conditions: Homo sapiens
KM12 = experiment: Growth inhibition in KM12 cells; assay type: functional; conditions: Homo sapiens
NCI-H322M = experiment: Growth inhibition in NCI-H322M cells; assay type: functional; conditions: Homo sapiens
NCI-H460 = experiment: Growth inhibition in NCI-H460 cells; assay type: functional; conditions: Homo sapiens
OVCAR-8 = experiment: Growth inhibition in OVCAR8 cells; assay type: functional; conditions: Homo sapiens
A549 = experiment: Growth inhibition in A549 cells; assay type: functional; conditions: Homo sapiens
M14 = experiment: Growth inhibition in M14 cells; assay type: functional; conditions: Homo sapiens
OVCAR-4 = experiment: Growth inhibition in OVCAR4 cells; assay type: functional; conditions: Homo sapiens
HT-29 = experiment: Growth inhibition in HT29 cells; assay type: functional; conditions: Homo sapiens
HL-60 = experiment: Growth inhibition in HL60 cells; assay type: functional; conditions: Homo sapiens
OVCAR-5 = experiment: Growth inhibition in OVCAR5 cells; assay type: functional; conditions: Homo sapiens
PC-3 = experiment: Growth inhibition in PC3 cells; assay type: functional; conditions: Homo sapiens
[3] = Growth inhibition in HS 578T cells; assay type: functional; conditions: Homo sapiens
786-0 = experiment: Growth inhibition in 786-0 cells; assay type: functional; conditions: Homo sapiens
T47D = experiment: Growth inhibition in T47D cells; assay type: functional; conditions: Homo sapiens
UACC-62 = experiment: Growth inhibition in UACC62 cells; assay type: functional; conditions: Homo sapiens
SF-295 = experiment: Growth inhibition in SF295 cells; assay type: functional; conditions: Homo sapiens
MDA-MB-435 = experiment: Growth inhibition in MDA-MB-435 cells; assay type: functional; conditions: Homo sapiens
LOX IMVI = experiment: Growth inhibition in LOX IMVI cells; assay type: functional; conditions: Homo sapiens
UO-31 = experiment: Growth inhibition in UO31 cells; assay type: functional; conditions: Homo sapiens
A498 = experiment: Growth inhibition in A498 cells; assay type: functional; conditions: Homo sapiens
CCRF-CEM = experiment: Growth inhibition in CCRF-CEM cells; assay type: functional; conditions: Homo sapiens
UACC-257 = experiment: Growth inhibition in UACC257 cells; assay type: functional; conditions: Homo sapiens
ZR-75-1 = experiment: Cytotoxicity against ZR-75-1 cell line; assay type: cell-based; conditions: Homo sapiens; method in brief: as §1
HCT-116 = experiment: Cytotoxicity against HCT116 cell line; assay type: cell-based; conditions: Homo sapiens; method in brief: as §1
SN12C = experiment: Growth inhibition in SN12C cells; assay type: functional; conditions: Homo sapiens
ACHN = experiment: Growth inhibition in ACHN cells; assay type: functional; conditions: Homo sapiens
[4] = Growth inhibition in HCC15 cells; assay type: functional; conditions: Homo sapiens
COLO 205 = experiment: Growth inhibition in COLO205 cells; assay type: functional; conditions: Homo sapiens
OVCAR-3 = experiment: Growth inhibition in OVCAR-3 cells; assay type: functional; conditions: Homo sapiens
NCI-H522 = experiment: Growth inhibition in NCI-H522 cells; assay type: functional; conditions: Homo sapiens
SW-620 = experiment: Growth inhibition in SW620 cells; assay type: functional; conditions: Homo sapiens
K562 = experiment: Growth inhibition in K562 cells; assay type: functional; conditions: Homo sapiens
SNB-19 = experiment: Growth inhibition in SNB19 cells; assay type: functional; conditions: Homo sapiens
[5] = Cytotoxicity against P-glycoprotein-overexpressing KB-V1 cell line; assay type: cell-based; conditions: Homo sapiens; method in brief: as §1
CAKI-1 = experiment: Growth inhibition in CAK1-1 cells; assay type: functional; conditions: Homo sapiens
[6] = Growth inhibition in MDA-MB-231/ATCC cells; assay type: functional; conditions: Homo sapiens
SK-MEL-2 = experiment: Growth inhibition in SK-MEL-2 cells; assay type: functional; conditions: Homo sapiens
SK-MEL-28 = experiment: Growth inhibition in SK-MEL-28 cells; assay type: functional; conditions: Homo sapiens

Work on COc1cc(-c2nncn2-c2ccc(N(C)C)cc2)cc(OC)c1OC yielded a GI50 (HCC 2998) of 85.1 nM, an IC50 [1] of 119 nM and a GI50 (RXF 393) of 1620 nM. It also gave a GI50 (HOP-62) of 275 nM, a GI50 (TK-10) of 1660 nM and an IC50 (Tubulin) of 4100 nM. For the same compound, the GI50 (NCI/ADR-RES) was 129 nM, the GI50 (NCI-H23) was 6760 nM and the IC50 (HeLa) was 29.6 nM. For the same compound, the GI50 (SF-539) was 324 nM, the GI50 (SNB-75) was 107 nM and the GI50 (SK-MEL-5) was 69.2 nM. For the same compound, the GI50 (SF-268) was 34.7 nM, the GI50 (BT-549) was 25100 nM and the GI50 (DU-145) was 1860 nM. The GI50 (EKVX) was over 100000 nM, the GI50 [2] was 60.3 nM and the GI50 (IGROV-1) was 95.5 nM. It also gave a GI50 (MCF7) of 275 nM, a GI50 (NCI-H226) of 100000 nM and a GI50 (HOP-92) of 389 nM. It also gave a GI50 (SK-OV-3) of 347 nM, a GI50 (U-251) of 151 nM and a GI50 (KM12) of 26.3 nM. It also gave a GI50 (NCI-H322M) of 2630 nM, a GI50 (NCI-H460) of 178 nM and a GI50 (OVCAR-8) of 2570 nM. The GI50 (A549) was 398 nM, the GI50 (M14) was 50.1 nM and the GI50 (OVCAR-4) was 20900 nM. For the same compound, the GI50 (HT-29) was 30.9 nM, the GI50 (HL-60) was 105 nM and the GI50 (OVCAR-5) was 4270 nM. For the same compound, the GI50 (PC-3) was 28.2 nM, the GI50 [3] was 417 nM and the GI50 (786-0) was 398 nM. For the same compound, the GI50 (T47D) was 47.9 nM, the GI50 (UACC-62) was 95.5 nM and the GI50 (SF-295) was 37.1 nM. For the same compound, the GI50 (MDA-MB-435) was under 10 nM, the GI50 (LOX IMVI) was 219 nM and the GI50 (UO-31) was 955 nM. It also gave a GI50 (A498) of 490 nM, a GI50 (CCRF-CEM) of 61.7 nM and a GI50 (UACC-257) of 100000 nM. The IC50 (ZR-75-1) was 308 nM, the IC50 (HCT-116) was 91.5 nM and the GI50 (SN12C) was 724 nM. For the same compound, the GI50 (ACHN) was 204 nM, the GI50 [4] was 60.3 nM and the GI50 (COLO 205) was 87.1 nM. For the same compound, the GI50 (OVCAR-3) was 34.7 nM, the GI50 (NCI-H522) was 57.5 nM and the GI50 (SW-620) was 75.9 nM. For the same compound, the GI50 (K562) was 12.9 nM, the GI50 (SNB-19) was 204 nM and the IC50 [5] was 323 nM. For the same compound, the GI50 (CAKI-1) was 135 nM and the GI50 [6] was 1020 nM.
With COc1ccc(-n2cnnc2-c2cc(OC)c(OC)c(OC)c2)cc1O the GI50 (HCC 2998) was 933 nM, the IC50 [1] was 57.3 nM and the GI50 (RXF 393) was 309 nM. For the same compound, the GI50 (HOP-62) was 490 nM, the GI50 (TK-10) was 7410 nM and the IC50 (Tubulin) was 6000 nM. The GI50 (NCI/ADR-RES) was 1550 nM, the GI50 (NCI-H23) was 4270 nM and the IC50 (HeLa) was 25 nM. The GI50 (SF-539) was 372 nM, the GI50 (SNB-75) was 251 nM and the GI50 (SK-MEL-5) was 288 nM. The GI50 (SF-268) was 257 nM, the GI50 (BT-549) was 3630 nM and the GI50 (DU-145) was 661 nM. The GI50 [2] was 398 nM, the GI50 (IGROV-1) was 447 nM and the GI50 (MCF7) was 617 nM. The GI50 (NCI-H226) was over 100000 nM, the GI50 (HOP-92) was 617 nM and the GI50 (SK-OV-3) was 316 nM. The GI50 (U-251) was 407 nM, the GI50 (KM12) was 141 nM and the GI50 (NCI-H322M) was 91200 nM. The GI50 (NCI-H460) was 407 nM, the GI50 (OVCAR-8) was 977 nM and the GI50 (A549) was 1000 nM. For the same compound, the GI50 (M14) was 295 nM, the GI50 (OVCAR-4) was 417 nM and the GI50 (HT-29) was 2880 nM. The GI50 (HL-60) was 389 nM, the GI50 (SK-MEL-2) was 724 nM and the GI50 (OVCAR-5) was 1950 nM. It also gave a GI50 (PC-3) of 288 nM, a GI50 [3] of 363 nM and a GI50 (786-0) of 501 nM. It also gave a GI50 (T47D) of 269 nM, a GI50 (UACC-62) of 407 nM and a GI50 (SF-295) of 302 nM. The GI50 (MDA-MB-435) was 24.6 nM, the GI50 (LOX IMVI) was 550 nM and the GI50 (UO-31) was 501 nM. The GI50 (A498) was 417 nM, the GI50 (CCRF-CEM) was 295 nM and the GI50 (UACC-257) was over 100000 nM. For the same compound, the IC50 (ZR-75-1) was 141 nM, the IC50 (HCT-116) was 88.9 nM and the GI50 (SN12C) was 603 nM. For the same compound, the GI50 (ACHN) was 417 nM, the GI50 [4] was 631 nM and the GI50 (COLO 205) was 1170 nM. For the same compound, the GI50 (OVCAR-3) was 195 nM, the GI50 (SK-MEL-28) was 427 nM and the GI50 (NCI-H522) was 263 nM. For the same compound, the GI50 (SW-620) was 380 nM, the GI50 (K562) was 209 nM and the GI50 (SNB-19) was 407 nM. The IC50 [5] was 544 nM, the GI50 (CAKI-1) was 708 nM and the GI50 [6] was 977 nM.

— ChEMBL document CHEMBL1141374 (J Med Chem, 2007)
